Only some compounds are listed: those with a hit (about 10% of all), similar ones and a draw of the others.
L major viab: Leishmania major promastigote growth inhibition, primary screen; hit rate 9% among 200,000; AID 1063, 2008; inhibition, % at 10 µM; Leishmania major promastigotes, resazurin fluorescence viability; in the data active = inhibition above about 50%;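 also: promastigotes grown with compound for 44 hours at 28 °C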
Diaph act CS: compounds boosting diaphorase resazurin reduction – biochemical, uHTS, resorufin fluorescence, counter-screen for diaphorase-coupled primary assays, primary screen. Diaphorase/resazurin coupled assay, 16 min; stronger effect = higher value; 1 = vehicle wells, 0 = NADH-free wells. hit rate 0.005% among 190,000. activation factor at 20 µM;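 active = diaphorase activity raised at least twofold by the compound at 20 µM; inactive = activation factor below 2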
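Assay system: bacterial diaphorase enzyme (C. kluyveri) / Input: enzyme 0.07 U/mL final / Medium: 50 mM HEPES pH 7.4 with 4.542 mM MgCl2, 0.005% Tween 20 / Doses: single compound dose of 20 µM, 1% DMSO final / Incubation: 16 min enzyme reaction, ambient temperature / Signal: fluorescence, excitation 544 nm and emission 590 nm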
PMI act hi M6P: human PMI activators, high substrate, primary screen, biochemical, fluorescence intensity, near-saturating mannose 6-phosphate | Mannose-6-phosphate isomerase (Homo sapiens), P34949 | coupled PMI enzyme assay, resazurin fluorescence, 20 min; stronger effect = higher value; 1 = untreated enzyme, 0 = substrate-free blank | activation factor at 20 µM | hit rate 0.34% among 190,000;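 active = activation factor of 2 or more at 20 µM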
Target sequence (P34949 whole entry, looked up): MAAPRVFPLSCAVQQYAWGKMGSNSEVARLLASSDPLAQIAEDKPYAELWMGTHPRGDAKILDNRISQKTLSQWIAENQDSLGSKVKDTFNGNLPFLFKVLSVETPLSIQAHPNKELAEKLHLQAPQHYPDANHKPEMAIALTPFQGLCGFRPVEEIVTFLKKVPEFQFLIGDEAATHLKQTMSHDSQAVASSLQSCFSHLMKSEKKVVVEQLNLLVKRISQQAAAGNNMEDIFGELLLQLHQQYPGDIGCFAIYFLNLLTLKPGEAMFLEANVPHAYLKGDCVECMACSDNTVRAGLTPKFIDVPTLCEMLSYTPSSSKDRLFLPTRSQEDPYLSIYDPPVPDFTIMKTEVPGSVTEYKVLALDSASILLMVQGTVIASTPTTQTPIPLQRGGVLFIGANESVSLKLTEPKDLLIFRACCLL
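assay system = human phosphomannose isomerase with PGI, G6PDH, diaphorase coupling enzymes | quantity = 15 ng/mL PMI | incubation = enzyme reaction with compound 20 min at room temperature | medium = HEPES pH 7.4 buffer with MgCl2 and Tween-20 | compound dosing = one concentration, 20 µM, in 1% DMSO | measured by = Diaphorase-driven resazurin-to-resorufin fluorescence, excitation 544, emission 590 nm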
WT yeast gro inh: growth inhibition of WT strain, primary screen, mitochondrial fusion inhibitor project, WT and mutant strains, chemical genetic | mitochondrial fusion phenotypic screen | inhibition, % at 10 µM | hit rate 2.1% among 190,000 | AID 1362, 2008; in the data active = inhibition above about 58%; tested in S. cerevisiae
PMI activator: activators of human PMI, primary screen, biochemical, fluorescence intensity, near-Km mannose 6-phosphate. Mannose-6-phosphate isomerase (Homo sapiens), P34949. purified human PMI, coupled resazurin fluorescence, 20 min; stronger effect = higher value; 1 = vehicle control, 0 substrate-free wells. activation factor at 20 µM. hit rate 0.005% among 190,000. AID 1214, 2008;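 active = activation factor of 2 or more at 20 µM, relative to plate controls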
Each line names hits and unclear results; the compound was inactive in the other large screens.

Cc1nc2ccccc2c(C)c1C(=O)c1ccccc1	none
CC(C)(C)NC(=O)C(c1ccncc1)N(Cc1ccco1)C(=O)c1ccc(-c2ccccc2)[nH]1 (stereo not drawn)	L major viab 74
CCO[C@@H]1OC(C(=O)N2CCCCCCC2)=C[C@H](c2cn(C(C)=O)c3ccccc23)[C@H]1CCCO	none
COc1cc(/C=N/NC(=O)COc2ccccc2[N+](=O)[O-])ccc1OC(=O)c1ccco1	L major viab 57
CCOC(=O)c1ccc(NC(=O)Cn2ncc(Cl)c(Cl)c2=O)cc1	L major viab 95.6
CCN1CCN(C(=O)C(N)Cc2ccccc2)CC1 (stereo not drawn)	none
CCOCCCNC(=S)NCCNc1nc2c(C)cccc2cc1C#N	none
COc1ccc(C(=O)C2CCCN(Cc3cccc4c3OCO4)C2)cc1OC (stereo not drawn)	L major viab 77.7
O=C(/C=C/c1ccc2c(c1)OCO2)c1ccc[nH]1	none
C=CCNCCCCOc1ccccc1-c1ccccc1	L major viab 98
C=CCn1c(NCc2cc(C)ccc2O)nc2ccccc21	none
CC1CCc2nc(/C(C#N)=C/c3ccncc3)sc2C1 (stereo not drawn)	L major viab 53
CCOC(=O)c1c(C)nn(Cc2cccc(Cl)c2)c1N	none
CC(C)OC(=O)CSc1nc2c(c(C3CC=CCC3)c1C#N)CCC2 (stereo not drawn)	none
Cc1c(C(=O)NC(=S)Nc2ccc(N3CCOCC3)cc2)cccc1[N+](=O)[O-]	none
O=C1C2CC=C(Cl)CC2C(=O)N1CCc1c[nH]c2ccccc12 (stereo not drawn)	none
O=c1[nH]c(-c2ccc3c(c2)OCO3)nc2c1sc(=S)n2-c1ccccc1	L major viab 51
COc1ccc(OC)c(NC(=O)CSc2ccc3nnc(-c4cccnc4)n3n2)c1	none
CC1(C)CC(=O)C/C(=N/Nc2nc3ccccc3s2)C1	none
C[C@@H]1CN(C2CCN(Cc3nc(CC4CC4)no3)CC2)C[C@H](C)O1	L major viab 85.5 (no result: Diaph act CS, PMI act hi M6P, PMI activator)
COc1ccc(OC)c(S(=O)(=O)N2C(C)CCCC2C)c1 (stereo not drawn)	none
Cc1cccc2c(N=Nc3ccc(S(=O)(=O)Nc4ccc(Cl)cc4)cc3[N+](=O)[O-])c(O)[nH]c12	L major viab 53
O=[N+]([O-])c1cc(C(F)(F)F)ccc1N1CCN(S(=O)(=O)c2ccc3c(c2)CCCC3)CC1	L major viab 67
Cc1ccc(-n2c(C)cc(/C([O-])=C(/C(=S)Nc3ccc(F)c(Cl)c3)[n+]3ccccc3)c2C)cc1	L major viab 90.7
O=C(Nc1ccc(Cl)c(C(F)(F)F)c1)NC1CC2CCCC(C1)N2Cc1ccccc1 (stereo not drawn)	L major viab 100
COC(=O)c1ccc(OC(=O)CCc2cc(OC)c(OC)c(OC)c2)cc1	none
CCOC(=O)c1nnn(-c2nonc2N)c1CS(=O)(=O)c1ccccc1	none
CCOc1ccc(N2C(=O)C3C(c4ccccc4F)NN(C(=O)c4ccc(C)cc4)C3C2=O)cc1 (stereo not drawn)	none
Cc1ccc(CN2CCN(Cc3ccc(-n4cccn4)cc3)CC2CCO)cc1 (stereo not drawn)	L major viab 62
O=C(COc1ccc2c(c1)CCC2)N1CCN(c2cccc(C(F)(F)F)c2)CC1	L major viab 64.6
CCCCCOC(=O)Nc1ccc(S(=O)(=O)Nc2cccc([N+](=O)[O-])c2)cc1	L major viab 62
CC1CN(C(=O)c2cc([N+](=O)[O-])cc([N+](=O)[O-])c2)CC(C)O1 (stereo not drawn)	none (no result: Diaph act CS, PMI act hi M6P, PMI activator)
CCCN1CCN(C(=O)CCCn2c(C)c3cnn(-c4ccccc4)c(=O)c3c2C)CC1	L major viab 85
O=C1S/C(=C/c2ccccc2F)C(=O)N1CCN=C1NS(=O)(=O)c2ccccc21	none
CC1(C)CC(=O)C(C=Nc2ccccc2Sc2ccccc2)=C(O)C1	L major viab 71
CC(=O)NC(=C(Cl)Cl)S(=O)(=O)c1ccccc1	none
COCCCNCCCCOc1ccccc1-c1ccccc1	L major viab 98
CO/N=C\CC(=O)Nc1ccc(Cl)cc1Cl	none
CC1CCN(c2ccccc2NC(=O)c2ccc(F)cc2)CC1	WT yeast gro inh 72.4
CCc1ccc(/C=C2/Sc3ccccc3N(CC(=O)NCCCOC)C2=O)cc1	none
CN1/C(=C\C(=O)C[n+]2ccc3ccccc3c2)C(C)(C)c2ccccc21	L major viab 100
O=C(CSc1ccc(Cl)cc1Cl)N1CCC(c2nc3ccccc3s2)CC1	none
O=C(N/N=C1/CCCc2ccccc21)C(c1ccccc1)c1ccccc1	none
CS(=O)(=O)N1CCN(c2ccc(NC(=O)C(c3ccccc3)c3ccccc3)cc2)CC1	none
CCOc1cc(/C=N\NC(=O)Cc2ccccc2)ccc1OCC(=O)Nc1ccc(C)c(C)c1	none
CCc1cc(-c2n[nH]c(C)c2Oc2ccc(C(C)C)cc2)c(O)cc1O	WT yeast gro inh 86
O=C(NC(=S)N1CCN(Cc2ccc3c(c2)OCO3)CC1)c1cccc(Br)c1	WT yeast gro inh 60
O=C(Nc1nc(-c2cc(Cl)sc2Cl)cs1)c1ccccc1	WT yeast gro inh 68
Cc1cc(C)c(NC(=S)N(Cc2cccnc2)Cc2ccco2)c(C)c1	L major viab 87.5
COc1ccccc1-c1cc(C(F)(F)F)nc(N2CCCCC2)n1	WT yeast gro inh 74
CCN1CCN(CC(=O)N2N=C(c3cccs3)CC2c2ccc(C)cc2)C(=O)C1=O (stereo not drawn)	none
COC(=O)C1CCN(c2ccc([N+](=O)[O-])cc2)CC1	none
CCOC(=O)N1CCN(CC(O)COCCC23CC4CC(CC(C4)C2)C3)CC1 (stereo not drawn)	L major viab 87, WT yeast gro inh 60
CN1c2ccsc2/C(=N/Nc2ccc(F)cc2)CS1(=O)=O	none
O=C(Nc1cccnc1)Nc1cc(Cl)cc(Cl)c1	WT yeast gro inh 77
Cc1nc2ccc(NC(=O)c3cccs3)cc2c(=O)n1Cc1ccc(Cl)cc1	none
CCOC(=O)c1c(C)oc2c1c(C=NCC1CCCO1)c(O)c1ccccc12 (stereo not drawn)	L major viab 97.8
C/C(=N/NC(=O)c1cn(-c2cccc(C)n2)cn1)c1ccc(C)cc1	L major viab 77
CCn1c2ccccc2c2cc(NC(=O)Cc3ccc(S(=O)(=O)N4CCOCC4)s3)ccc21	L major viab 81
COc1ccc(C(=O)/C=C2\Sc3ccccc3N2C)cc1	none
C/C(=N\NC(=O)Cn1c(-c2ccccn2)nc2ccccc21)c1ccccc1	L major viab 68
CCOC(=O)c1c(NC(C)=O)sc2c(OCC(O)CNC(C)(C)C)c(Br)ccc12 (stereo not drawn)	L major viab 101 (no result: Diaph act CS, PMI act hi M6P, PMI activator)
C/C(=N\Nc1nc(N2CCCCCC2)nc(N2CCCCCC2)n1)c1ccccc1	L major viab 51.0, WT yeast gro inh 65.0
S=C(Nc1cccc(Cl)c1)N1CCN(Cc2ccccc2)CC1	none
O=C(O)/C=C/C(=O)Nc1ccc(-c2ccccc2)cc1	none
Cc1ccc(C(=O)/C=C/c2ccccc2[N+](=O)[O-])cc1	none
COc1ccc(N(C)C(=O)c2onc3c2CCCC3)cc1	none
